Experimental data: ChEMBL document CHEMBL1777679, “Discovery and optimization of pyrazoline compounds as B-Raf inhibitors” (Bioorg Med Chem Lett, 2010)
pIC50: −log10 of the molar value. In brackets after ≈: the same amount, converted by molar mass.

Key:
[1] = target: T1, Serine/threonine-protein kinase B-raf (Homo sapiens, UniProt P15056, V600E); assay: Inhibition of B-Raf V600E mutant after 2 hrs; details: in the assay text read “after 3 hrs” for “after 2 hrs”
In short: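 Raf kinase activity measured with a biotinylated peptide substrate at 30 °C for 3 h. After the stop step, the mixture was incubated 2 h on a streptavidin-coated flashplate and counts were read by scintillation.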

[2] = target: T1, Serine/threonine-protein kinase B-raf; assay: Inhibition of B-Raf V600E mutant-mediated pERK phosphorylation in human A375 cells after 3 hrs by whole cell ELISA assay; format: cell-based, A-375
In short: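 A375 human melanoma cells (B-Raf V600E) were seeded overnight and exposed to inhibitor for 3 h. Cells were then fixed, permeabilized and blocked overnight. Detection used anti-phospho-ERK antibody for 1 h, then an HRP conjugate, with tetramethylbenzidine read at OD 650 nm.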

[3] = Bioavailability in Sprague-Dawley rat at 0.5 to 1 mg/kg, iv and 10 mg/kg, po; format: ADME, organism-based; details: in vivo
In short: (§1)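 Male SD rats dosed intravenously at 0.5 mg/kg or 1 mg/kg, or orally at 10 mg/kg. Plasma exposure, clearance and oral bioavailability derived from plasma levels.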

[4] = Clearance in Sprague-Dawley rat at 0.5 to 1 mg/kg, iv and 10 mg/kg, po; format: ADME, organism-based; details: in vivo; in short: as §1
[5] = AUC in Sprague-Dawley rat at 0.5 to 1 mg/kg, iv and 10 mg/kg, po; format: ADME, organism-based; details: plasma; in short: as §1
[6] = target: T1, Serine/threonine-protein kinase B-raf; assay: Inhibition of B-Raf V600E mutant after 3 hrs
[7] = Aqueous solubility of the compound in 50 mM of potassium phosphate buffer at pH 6.8 by turbidimetric method; format: physicochemical
In short: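 Turbidimetric kinetic solubility in 50 mM potassium phosphate buffer, pH 6.8.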

[8] = target: T1, Serine/threonine-protein kinase B-raf; assay: Inhibition of B-Raf V600E mutant
In short: (§2)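 Raf kinase reaction with biotinylated peptide substrate run 3 h at 30 °C. After a stop step, the mixture is held 2 h on streptavidin-coated flashplates to capture the substrate, and the plates are read by scintillation counting.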

[9] = target: RAF proto-oncogene serine/threonine-protein kinase (Homo sapiens, UniProt P04049); assay: Inhibition of C-Raf
Chain of RAF proto-oncogene serine/threonine-protein kinase (P04049 whole entry): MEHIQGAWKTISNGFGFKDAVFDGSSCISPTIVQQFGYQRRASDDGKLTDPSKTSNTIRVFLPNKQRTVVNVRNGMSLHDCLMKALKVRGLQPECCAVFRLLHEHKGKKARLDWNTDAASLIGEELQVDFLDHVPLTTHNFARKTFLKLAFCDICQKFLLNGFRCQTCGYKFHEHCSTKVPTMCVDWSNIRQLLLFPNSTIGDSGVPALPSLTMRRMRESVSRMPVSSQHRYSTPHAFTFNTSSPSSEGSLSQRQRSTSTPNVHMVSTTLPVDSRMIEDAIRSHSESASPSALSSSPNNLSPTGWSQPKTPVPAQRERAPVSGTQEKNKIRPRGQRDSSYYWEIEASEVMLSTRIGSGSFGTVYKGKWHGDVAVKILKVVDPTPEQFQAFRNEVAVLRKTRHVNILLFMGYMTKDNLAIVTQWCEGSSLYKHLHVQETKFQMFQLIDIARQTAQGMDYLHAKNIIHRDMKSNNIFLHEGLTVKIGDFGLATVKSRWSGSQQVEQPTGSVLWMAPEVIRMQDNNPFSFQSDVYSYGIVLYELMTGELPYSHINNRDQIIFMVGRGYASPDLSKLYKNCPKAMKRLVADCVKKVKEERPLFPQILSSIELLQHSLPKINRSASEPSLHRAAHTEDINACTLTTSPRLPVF

[10] = target: Serine/threonine-protein kinase B-raf (Homo sapiens, UniProt P15056); assay: Inhibition of B-Raf; in short: as §2
Chain of Serine/threonine-protein kinase B-raf (Homo sapiens, UniProt P15056) (P15056 whole entry): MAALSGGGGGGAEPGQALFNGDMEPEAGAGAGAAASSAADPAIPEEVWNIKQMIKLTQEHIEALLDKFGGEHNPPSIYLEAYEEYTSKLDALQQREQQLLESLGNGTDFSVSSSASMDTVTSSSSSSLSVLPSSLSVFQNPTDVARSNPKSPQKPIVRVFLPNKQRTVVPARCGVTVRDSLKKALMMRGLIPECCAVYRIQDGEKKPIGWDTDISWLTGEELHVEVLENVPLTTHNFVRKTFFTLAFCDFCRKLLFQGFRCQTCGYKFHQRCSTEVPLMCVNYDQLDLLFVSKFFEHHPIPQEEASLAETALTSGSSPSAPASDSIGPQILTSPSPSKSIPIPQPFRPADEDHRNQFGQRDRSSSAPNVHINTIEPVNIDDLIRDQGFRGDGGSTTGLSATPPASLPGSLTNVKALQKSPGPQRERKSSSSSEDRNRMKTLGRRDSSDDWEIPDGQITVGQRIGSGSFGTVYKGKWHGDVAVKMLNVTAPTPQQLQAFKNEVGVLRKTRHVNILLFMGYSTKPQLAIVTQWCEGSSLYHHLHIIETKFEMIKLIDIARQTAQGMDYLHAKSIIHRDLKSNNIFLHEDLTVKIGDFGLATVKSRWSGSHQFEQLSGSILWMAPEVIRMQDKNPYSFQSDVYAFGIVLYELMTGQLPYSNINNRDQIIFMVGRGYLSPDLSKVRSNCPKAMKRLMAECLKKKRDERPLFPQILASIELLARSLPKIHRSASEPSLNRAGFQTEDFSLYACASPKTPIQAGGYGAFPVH

T1 sequence (P15056 2-766 V600E limits assumed): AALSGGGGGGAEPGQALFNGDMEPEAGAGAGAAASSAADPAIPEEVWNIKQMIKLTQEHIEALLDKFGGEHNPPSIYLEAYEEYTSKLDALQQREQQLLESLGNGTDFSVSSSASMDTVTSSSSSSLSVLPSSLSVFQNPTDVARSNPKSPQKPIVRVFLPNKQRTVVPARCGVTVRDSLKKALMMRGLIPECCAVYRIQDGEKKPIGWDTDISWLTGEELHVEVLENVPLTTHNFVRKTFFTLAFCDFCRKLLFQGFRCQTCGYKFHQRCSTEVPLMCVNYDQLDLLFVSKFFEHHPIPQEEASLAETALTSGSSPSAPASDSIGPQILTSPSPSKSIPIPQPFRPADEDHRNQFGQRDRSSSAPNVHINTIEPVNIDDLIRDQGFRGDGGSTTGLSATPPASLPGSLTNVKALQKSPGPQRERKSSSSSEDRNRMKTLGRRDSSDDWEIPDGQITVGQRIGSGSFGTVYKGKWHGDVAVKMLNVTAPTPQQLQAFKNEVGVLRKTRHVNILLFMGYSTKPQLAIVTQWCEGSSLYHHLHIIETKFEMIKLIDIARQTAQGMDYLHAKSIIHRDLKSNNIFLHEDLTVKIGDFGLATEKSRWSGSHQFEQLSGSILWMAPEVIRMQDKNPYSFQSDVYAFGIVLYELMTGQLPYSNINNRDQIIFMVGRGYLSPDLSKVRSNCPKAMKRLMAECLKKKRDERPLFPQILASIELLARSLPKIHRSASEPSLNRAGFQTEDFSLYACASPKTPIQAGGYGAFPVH

pIC50 [1] | pIC50 [2] | Structure (SMILES) | further results
8.22 | 6.41 | NCc1cccc(-c2ccc(C(=O)N3N=C(c4cccnc4)CC3c3ccccc3O)s2)c1 (racemic) | 
6.10 |  | O=C(c1ccc(-c2ccccn2)s1)N1N=C(c2cccnc2)CC1c1ccccc1 (racemic) | 
8.15 | 6.68 | Cc1nc(-c2ccc(C(=O)N3N=C(c4cccnc4)CC3c3ccccc3O)s2)cs1 (racemic) | 
 | 7.22 | O=C(c1ccc(-c2ccc3c(c2)CNC3)s1)N1N=C(c2cccnc2)CC1c1c(O)cccc1F (racemic) | bioavailability [3]: 37%; clearance [4]: 15 mL/min/kg; AUC [5]: 8.4 µM·h; pIC50 [6]: 8.70
7.96 | 5.85 | O=C(c1ccc(-c2ccccn2)s1)N1N=C(c2cccnc2)CC1c1ccc(F)cc1O (racemic) | 
 | 4.85 | O=C(c1ccc(-c2ccccn2)s1)N1N=C(c2cccnc2)CC1c1ccccc1O (single isomer, unassigned; enantiomer 2) | 
8.30 | 7.09 | NCc1ccc(-c2ccc(C(=O)N3N=C(c4cccnc4)CC3c3ccccc3O)s2)cc1 (racemic) | 
8.15 | 7.19 | NCc1ccccc1-c1ccc(C(=O)N2N=C(c3cncc(N)c3)CC2c2ccccc2O)s1 (racemic) | 
8.30 | 6.85 | O=C(c1ccc(-c2ccc(CO)cc2)s1)N1N=C(c2cccnc2)CC1c1ccccc1O (racemic) | 
8.52 | 7.47 | O=C(c1ccc(-c2ccc3c(c2)CCNC3)s1)N1N=C(c2cccnc2)CC1c1c(O)cccc1F (racemic) | 
8.22 | 6.96 | O=C(c1ccc(-c2cccc(CN3CCCC3)c2)s1)N1N=C(c2cccnc2)CC1c1ccccc1O (racemic) | 
8.52 | 7.68 | O=C(c1ccc(-c2ccc3c(c2)CNCC3)s1)N1N=C(c2cccnc2)CC1c1c(O)cccc1F (racemic) | 
7.89 | 5.85 | O=C(c1ccc(-c2ccccn2)s1)N1N=C(c2cccnc2)CC1c1cccc(F)c1O (racemic) | 
8.52 | 7.41 | O=C(c1ccc(-c2ccccn2)s1)N1N=C(c2cncc(CO)c2)CC1c1ccccc1O (racemic) | 
8.52 | 7.51 | Nc1cncc(C2=NN(C(=O)c3ccc(-c4ccccn4)s3)C(c3ccccc3O)C2)c1 (racemic) | 
 | 6.74 | O=C(c1ccc(-c2cccc3c2CCNC3)s1)N1N=C(c2cccnc2)CC1c1c(O)cccc1F (racemic) | bioavailability [3]: 89%; clearance [4]: 11.7 mL/min/kg; AUC [5]: 26 µM·h
8.30 | 7.10 | O=C(c1ccc(-c2ccccn2)s1)N1N=C(c2cccnc2)CC1c1c(O)cccc1F (racemic) | 
8.00 | 6.57 | NCc1ccccc1-c1ccc(C(=O)N2N=C(c3cccnc3)CC2c2ccccc2O)s1 (racemic) | bioavailability [3]: 76%; clearance [4]: 65 mL/min/kg; AUC [5]: 4.9 µM·h
 | 5.74 | O=C(c1ccco1)N1N=C(c2cccnc2)CC1c1ccccc1O (racemic) | pIC50 [6]: 6.70

pIC50 [1] | pIC50 [2] | Structure (SMILES) | further results
8.52 | 7.26 | Cn1cc(-c2ccc(C(=O)N3N=C(c4cccnc4)CC3c3c(O)cccc3F)s2)cn1 (racemic) | 
8.15 | 7.07 | NCc1ccccc1-c1ccc(C(=O)N2N=C(c3cccnc3)CC2c2c(O)cccc2F)s1 (racemic) | bioavailability [3]: 85%; clearance [4]: 26.7 mL/min/kg; AUC [5]: 11 µM·h
8.15 | 6.17 | O=C(c1ccc(-c2ccccn2)s1)N1N=C(c2cccnc2)CC1c1cc(F)ccc1O (racemic) | 
 | 6.55 | O=C(c1ccc(-c2ccccn2)s1)N1N=C(c2cccnc2)CC1c1ccccc1O (single isomer, unassigned; enantiomer 1) | 
8.30 | 7.68 | O=C(c1ccc(-c2ccc3c(c2)CCNC3)s1)N1N=C(c2cccnc2)CC1c1ccccc1O (racemic) | 
8.05 | 7.05 | Cn1cc(-c2ccc(C(=O)N3N=C(c4cccnc4)CC3c3ccccc3O)s2)cn1 (racemic) | 
8.52 | 7.20 | CC(=O)Nc1cncc(C2=NN(C(=O)c3ccc(-c4ccccn4)s3)C(c3ccccc3O)C2)c1 (racemic) | 
8.52 | 6.92 | O=C(c1ccc(-c2ccc3c(c2)CNC3)s1)N1N=C(c2cncc(CO)c2)CC1c1c(O)cccc1F (racemic) | 
8.40 | 7.25 | NCc1ccccc1-c1ccc(C(=O)N2N=C(c3cncc(N)c3)CC2c2c(O)cccc2F)s1 (racemic) | 
7.10 | 5.82 | Cc1ccccc1-c1ccc(C(=O)N2N=C(c3cccnc3)CC2c2ccccc2O)s1 (racemic) | 
8.52 | 7.74 | Nc1cncc(C2=NN(C(=O)c3ccc(-c4ccccn4)s3)C(c3c(O)cccc3F)C2)c1 (racemic) | 
8.52 | 7.43 | NCc1ccc(-c2ccc(C(=O)N3N=C(c4cccnc4)CC3c3c(O)cccc3F)s2)cc1 (racemic) | 
6.17 | < 4.60 | O=C(c1ccc(-c2ccccn2)s1)N1N=C(c2cccnc2)CC1c1cccc(O)c1 (racemic) | 
8.40 | 7.72 | O=C(c1ccc(-c2ccc3c(c2)CNC3)s1)N1N=C(c2cccnc2)CC1c1ccccc1O (racemic) | bioavailability [3]: 14%; clearance [4]: 58.3 mL/min/kg; AUC [5]: 0.89 µM·h
 | 6.74 | O=C(c1ccc(-c2ccccn2)s1)N1N=C(c2cccnc2)CC1c1ccccc1O (racemic) | solubility kinetic [7]: 5.8 µg/mL (≈ 13.6 µM); pIC50 [6]: 7.64; pIC50 [8]: 7.64; pIC50 [9]: 7.57; pIC50 [10]: 7.77
 | 6.74 | NCc1ccccc1-c1ccc(C(=O)N2N=C(c3cncc(F)c3)CC2c2ccccc2O)s1 (racemic) | pIC50 [6]: 7.68
8.40 | 7.60 | O=C(c1ccc(-c2ccc3c(c2)CNCC3)s1)N1N=C(c2cccnc2)CC1c1ccccc1O (racemic) | 
8.10 | 7.39 | O=C(c1ccc(-c2cccc(CN3CCCC3)c2)s1)N1N=C(c2cccnc2)CC1c1c(O)cccc1F (racemic) | 
